Experimental data collected from several papers.
Protocols differ between the studies behind these lines.
Read-out: enzyme activity
Mode: inhibitor
RET V804L: Proto-oncogene tyrosine-protein kinase receptor Ret (RET, Homo sapiens, UniProt P07949, V804L)
RET: Proto-oncogene tyrosine-protein kinase receptor Ret (RET, Homo sapiens, UniProt P07949)
RET Y791F: Proto-oncogene tyrosine-protein kinase receptor Ret (RET, Homo sapiens, UniProt P07949, Y791F)

C=CC(=O)Nc1cc(Nc2nccc(Nc3cc(Cl)c(F)cc3C(C)(C)O)n2)c(OC)cc1N1CC[C@@H](N(C)C)C1 — inhibition (RET V804L; 1 µM): 8%
CNCc1ccc(-c2cc(-c3nc(-c4ccc(S(=O)(=O)C(C)C)cc4)cnc3N)on2)cc1 — inhibition (RET; 0.4 µM): 22%
CCCS(=O)(=O)Nc1ccc(F)c(C(=O)c2c[nH]c3ncc(-c4ccc(Cl)cc4)cc23)c1F — inhibition (RET; 1 µM): < 10%
CC/C(=N\NC(=O)NCc1cccc(O)c1)c1ccc(O)c(C)c1O — inhibition (Proto-oncogene tyrosine-protein kinase receptor Ret (RET, Homo sapiens, UniProt P07949, M918T); 0.1 µM): 1.1%
COc1cc2ncnc(Nc3ccc(Oc4ccccc4)cc3C)c2cc1OC — inhibition (RET Y791F; 1 µM): 36%
CNC(=O)c1cc2c(Oc3ccc(NC(=O)C4(C(=O)Nc5ccc(F)cc5)CC4)cc3)ccnc2cc1OC — inhibition (RET; radiometric; 1 µM): 98%
COc1cc(-c2cc(-c3ccc(N4CCNCC4)cc3)cnc2N)cc(OC)c1OC — inhibition (RET Y791F; 0.1 µM): 3%
COc1cc2ncnc(Nc3ccc(Oc4ccccc4)c(C)c3C)c2cc1OC — inhibition (RET V804L; 1 µM): 2%
